Assay results from paper PMC7008087 (Biochimica et biophysica acta. Molecular cell research, 2019).

Experiments:
Akt = Akt phosphorylation; type: cell-based, human
p44/42 = p44/42 MAPK phosphorylation; type: cell-based, human
H441 and Calu-3 cells = assay: Cell-proliferation, H441 and Calu-3 reported together; type: cell-based, human; conditions: for effect on Bn-stimulated increase in cell-proliferation: H441 and Calu-3 cells, Bn 1 μM, 24 hr, CCK-8 and MTS
HER3/HER2 = HER3/HER2 heterodimerization; type: cell-based, human; conditions: H441 and Calu-3 cells; 100 nM Bn or 100 ng/mL NRG-1
How it was run: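 Serum-starved H441 and Calu-3 cells received no addition, 100 nM Bn or 100 ng/mL NRG-1. RIPA lysate (800 μg protein) was incubated with anti-HER3 antibody for 1 hr at 4 °C, then with protein A/G agarose overnight at 4 °C. Beads were washed five times in RIPA and boiled in Laemmli buffer. Partners were detected by Western blot, with tubulin from whole-cell extract as loading control; values are given as ratio to control.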

HER3/EGFR = HER3/EGFR heterodimerization; type: cell-based, human; conditions: H441 and Calu-3 cells; 100 nM Bn or 100 ng/mL NRG-1
How it was run: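 Serum-starved (overnight) 80%-confluent cells treated with test peptide (100 nM) or reference ligand (100 ng/mL); lysed in RIPA (pH 7.6), sonicated, cleared. 800 μg protein with anti-HER3 antibody, 1 hr at 4 °C, then protein A/G agarose overnight at 4 °C; five RIPA washes. Immunoblotted for partner receptors by chemiluminescence; background-subtracted densitometry as ratio to untreated control; whole-extract tubulin as loading control.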

EGFR, HER2, and HER3 = assay: EGFR, HER2 and HER3 phosphorylation reported together; type: cell-based, human
How it was run: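 Time course: serum-starved (overnight) H441, H2087 or Calu-3 cells were stimulated with Bn 100 nM or NRG-1 100 ng/mL for 3-60 min. Cells were lysed in RIPA and blotted for phospho-EGFR (Tyr1068), HER2 (Tyr1248) and HER3 (Tyr1289) using primary antibodies at 1:1000 overnight at 4 °C. Tubulin served as loading control, and background-subtracted densitometry was expressed as % of basal.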

HER2 = HER2 phosphorylation; type: cell-based, human; conditions: for EC50, HER2 phosphorylation: mean ± SEM of three independent experiments
How it was run: (§1)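 H441 or H2087 cells at 80% confluence were serum-starved overnight, then given Bn (0.1-100 nM) or NRG-1 (0.1-100 ng/mL) for 3 min. Cells were lysed in RIPA buffer (pH 7.6) and protein was measured by BCA. Lysates were run on a 4–20% gel and blotted for phospho-EGFR Tyr1068, HER2 Tyr1248 and HER3 Tyr1289, with tubulin as loading control. Bands were read by densitometry as % basal; mean ± SEM, ≥3 experiments.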

HER3 = HER3 (Homo sapiens, UniProt P21860); assay: HER3 phosphorylation; type: cell-based; conditions: for EC50, HER3 phosphorylation: mean ± SEM of three independent experiments
How it was run: as §1

EGFR = EGFR phosphorylation; type: cell-based, human; conditions: for EC50, EGFR phosphorylation: mean ± SEM of three independent experiments
How it was run: as §1

[1] = Wortmannin 1 μM or LY294002 10 μM
[2] = Calu-3 cells, Bn 100 nM or NRG-1 100 ng/mL
[3] = H441 cells, NRG-1 0.1-100 ng/mL, 3 min
[4] = H441 cells, dose-response, 3 min, Bn 100 nM maximal, NRG-1 0.1-100 ng/mL
[5] = H2087 cells, 100 nM Bn or 100 ng/mL NRG-1, 3 min

With `COc1cc2ncnc(Nc3ccc(F)c(Cl)c3)c2cc1OCCCN1CCOCC1` [gefitinib] the “effect on Bn-induced increment of Akt phosphorylation” value (Akt) was “no significant inhibitory effect”, the activity at 10 µg/mL (Akt; Homo sapiens, NCI-H441, read-out: basal phosphorylation of Akt (% of control)) was 79% and the “effect on Bn-stimulated phosphorylation of p44/42” value (p44/42; H441 cells, gefitinib 10 μg/mL or EGFR knockdown, Bn 100 nM, 15 min) was “did not affect”. The activity at 10 µg/mL (p44/42; Homo sapiens, NCI-H441, read-out: basal phosphorylation of p44/42 (% of control)) was 75%, the “effect on Bn-stimulated increase in cell-proliferation” value (“effect on Bn-stimulated increase” below) (H441 and Calu-3 cells; gefitinib 10 μg/mL) was “no effect” and the activity at 10 µg/mL (H441 and Calu-3 cells; Homo sapiens, 24 h, read-out: basal stimulation (% of control)) was 36 to 45%.

For `O=c1cc(N2CCOCC2)oc2c(-c3ccccc3)cccc12` [LY294002], the “effect on Bn-stimulated increase” value (H441 and Calu-3 cells; [1]) was “no significant effect”.

`COC[C@H]1OC(=O)c2coc3c2[C@@]1(C)C1=C(C3=O)[C@@H]2CCC(=O)[C@@]2(C)C[C@H]1OC(C)=O` [Wortmannin, wortmannin] was tested, and the “effect on Bn-stimulated increase” value (H441 and Calu-3 cells; [1]) was “no significant effect”.

For neuregulin-1 [NRG-1], the “time of maximum phosphorylation of Akt” value (Akt; H441, H2087 and Calu-3 cells, NRG-1 100 ng/mL) was 60 min, the “phosphorylation of p44/42 at 60 minutes” value (p44/42; [2]) was “still present” and the “stimulation time of maximum phosphorylation of p44/42” value (p44/42; H441, H2087 and Calu-3 cells, Bn 100 nM or NRG-1 100 ng/mL) was 15 min. The “phosphorylation of p44/42 at 60 minutes” value (p44/42; H441 and H2087 cells, Bn 100 nM or NRG-1 100 ng/mL) was “not maintained at 60 minutes”, the HER3/HER2 heterodimerization (HER3/HER2) was “HER3/HER2 heterodimerization in both cell-lines” and the HER3/EGFR heterodimerization (HER3/EGFR) was “induced HER3/EGFR”. The “stimulation time of maximum EGFR, HER2 and HER3 phosphorylation” value (EGFR, HER2, and HER3; [2]) was 30 to 60 min, the “maximal stimulation compared with Bn” value (EGFR, HER2, and HER3; H441, H2087 and Calu-3 cells, Bn 100 nM, NRG-1 100 ng/mL) was “greater than that seen with Bn” and the “time of maximum phosphorylation of EGFR, HER2, and HER3” value (EGFR, HER2, and HER3; H441 cells, Bn 100 nM or NRG-1 100 ng/mL) was 3 min. For the same molecule, the “EC50, HER2 phosphorylation” value (HER2; [3]) was 16.3 ± 3.4 ng/mL, the “maximal HER2 phosphorylation (fold increase)” value (HER2; [4]) was 34 fold and the “HER2 phosphorylation (fold increase)” value (HER2; [5]) was 22 fold. The “duration of HER2 phosphorylation” value (HER2; H2087 cells, NRG-1 100 ng/mL) was “prolonged phosphorylation”, the “EC50, HER2 phosphorylation” value (HER2; H2087 cells, NRG-1, 3 min) was 7.8 ± 2.0 ng/mL and the “phosphorylation of HER3 maintained at 60 minutes (fold increase)” value (HER3; H441 cells, NRG-1 100 ng/mL, 60 minutes, p < 0.05 vs. control) was 20 fold. The “maximal HER3 phosphorylation (fold increase)” value (HER3; [4]) was 44 fold, the “HER3 phosphorylation (fold increase)” value (HER3; [5]) was 21 fold and the “duration of HER3 phosphorylation” value (HER3; H2087 cells, NRG-1 100 ng/mL) was “prolonged phosphorylation”. The “EC50, EGFR phosphorylation” value (EGFR; [3]) was 4.9 ± 0.9 ng/mL, the “maximum EGFR phosphorylation (fold increase)” value (EGFR; [5]) was 5.2 fold and the “EC50, EGFR phosphorylation” value (EGFR; H2087 cells, NRG-1, 3 min) was 9.7 ± 1.3 ng/mL.

B1: neuregulin-1 (protein)
chain: TSHLVKCAEKEKTFCVNGGECFMVKDLSNPSRYLCKCPNEFTGDRCQNYVMASFYKHLGIEFMEAEELYQK
modifications: the alternative R&D product is the beta1 ECD (2-246)
For B1, the “EC50, HER3 phosphorylation” value (HER3; [3]) was 14.3 ± 1.7 ng/mL and the “EC50, HER3 phosphorylation” value (HER3; H2087 cells, NRG-1, 3 min) was 8.1 ± 1.7 ng/mL.
